Measured values reported in ChEMBL document CHEMBL1949668, “Synthesis of new α aminophosphonate system bearing Indazole moiety and their biological activity” (2012).

What was measured:
Bacillus subtilis = experiment: Antibacterial activity Bacillus subtilis at 40 ug/disc after 24 hrs by agar disc diffusion method; assay type: functional; settings: for zone of inhibition at 40 µg/disc: read-out: IZ
Summary of the method: (§1)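 Agar disc diffusion. Strains were grown in Mueller Hinton broth for 18–24 h at 37 °C. The bacterial suspension was spread on Mueller Hinton agar, and dried loaded discs were placed on it once the plates were dry. Gentamycin and […] reference discs carried 40 mcg/disc from 1 mg/ml solutions. Plates were incubated 24 h at 37 °C, and clear inhibition zones were measured in mm.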

Escherichia coli = experiment: Antibacterial activity Escherichia coli at 40 ug/disc after 24 hrs by agar disc diffusion method; assay type: functional; settings: read-out: IZ; summary of the method: as §1
Klebsiella pneumoniae = experiment: Antibacterial activity Klebsiella pneumoniae at 40 ug/disc after 24 hrs by agar disc diffusion method; assay type: functional; settings: for zone of inhibition at 40 µg/disc: read-out: IZ; summary of the method: as §1
Pseudomonas aeruginosa = experiment: Antibacterial activity Pseudomonas aeruginosa at 40 ug/disc after 24 hrs by agar disc diffusion method; assay type: functional; settings: read-out: IZ; summary of the method: as §1
Salmonella typhimurium = experiment: Antibacterial activity Salmonella Typhimurium at 40 ug/disc after 24 hrs by agar disc diffusion method; assay type: functional, Salmonella enterica subsp. enterica serovar Typhimurium; settings: for zone of inhibition at 40 µg/disc: Salmonella enterica, read-out: IZ; summary of the method: as §1
Staphylococcus aureus = experiment: Antibacterial activity Staphylococcus aureus at 40 ug/disc after 24 hrs by agar disc diffusion method; assay type: functional; settings: read-out: IZ; summary of the method: as §1

CCOP(=O)(OCC)C(NNC(=O)c1nn(C)c2ccccc12)c1ccccc1 (stereo not drawn)
zone of inhibition at 40 µg/disc (Bacillus subtilis): 5 mm | zone of inhibition at 40 µg/disc (Escherichia coli): 0 mm | zone of inhibition at 40 µg/disc (Klebsiella pneumoniae): 3 mm | zone of inhibition at 40 µg/disc (Pseudomonas aeruginosa): 1 mm | zone of inhibition at 40 µg/disc (Salmonella typhimurium): 2 mm | zone of inhibition at 40 µg/disc (Staphylococcus aureus): 2 mm

CCOP(=O)(OCC)C(NNC(=O)c1nn(C)c2ccccc12)c1cccc(F)c1 (stereo not drawn)
zone of inhibition at 40 µg/disc (Bacillus subtilis): 4 mm | zone of inhibition at 40 µg/disc (Escherichia coli): 5 mm | zone of inhibition at 40 µg/disc (Klebsiella pneumoniae): 8 mm | zone of inhibition at 40 µg/disc (Pseudomonas aeruginosa): 7 mm | zone of inhibition at 40 µg/disc (Salmonella typhimurium): 4 mm | zone of inhibition at 40 µg/disc (Staphylococcus aureus): 3 mm

CCOP(=O)(OCC)C(NNC(=O)c1nn(C)c2ccccc12)c1ccccc1Br (stereo not drawn)
zone of inhibition at 40 µg/disc (Bacillus subtilis): 7 mm | zone of inhibition at 40 µg/disc (Escherichia coli): 1 mm | zone of inhibition at 40 µg/disc (Klebsiella pneumoniae): 2 mm | zone of inhibition at 40 µg/disc (Pseudomonas aeruginosa): 4 mm | zone of inhibition at 40 µg/disc (Salmonella typhimurium): 3 mm | zone of inhibition at 40 µg/disc (Staphylococcus aureus): 1 mm

CCOP(=O)(OCC)C(NNC(=O)c1nn(C)c2ccccc12)c1ccc(C(F)(F)F)cc1 (stereo not drawn)
zone of inhibition at 40 µg/disc (Bacillus subtilis): 4 mm | zone of inhibition at 40 µg/disc (Escherichia coli): 3 mm | zone of inhibition at 40 µg/disc (Klebsiella pneumoniae): 7 mm | zone of inhibition at 40 µg/disc (Pseudomonas aeruginosa): 6 mm | zone of inhibition at 40 µg/disc (Salmonella typhimurium): 5 mm | zone of inhibition at 40 µg/disc (Staphylococcus aureus): 5 mm

NC[C@H]1O[C@H](O[C@H]2[C@H](O)[C@@H](O[C@H]3O[C@H](CO)[C@@H](O)[C@H](N)[C@H]3O)[C@H](N)C[C@@H]2N)[C@H](O)[C@@H](O)[C@@H]1O [KANAMYCIN]
zone of inhibition at 40 µg/disc (Bacillus subtilis): 15 mm | zone of inhibition at 40 µg/disc (Escherichia coli): 13 mm | zone of inhibition at 40 µg/disc (Klebsiella pneumoniae): 18 mm | zone of inhibition at 40 µg/disc (Pseudomonas aeruginosa): 21 mm | zone of inhibition at 40 µg/disc (Salmonella typhimurium): 14 mm | zone of inhibition at 40 µg/disc (Staphylococcus aureus): 9 mm

GENTAMICIN
inhibition zone (IZ) (Bacillus subtilis): 15 mm | inhibition zone (IZ) (Klebsiella pneumoniae): 13 mm | inhibition zone (IZ) (Salmonella typhimurium; Salmonella enterica subsp. enterica serovar Typhimurium): 11 mm
